# From ChEMBL document CHEMBL1156796, “Design, synthesis, and antihepatitis B virus activities of novel 2-pyridone derivatives” (J Med Chem, 2010)
# What was measured:
# Hepatitis B virus [1] = assay: Antiviral activity against HBV infected in human HepG2(2.2.15) cells assessed as inhibition of HBeAg level after 9 days by ELISA; type: functional, organism-based; conditions: HepG2 2.2.15, 216 h
# [2] = Selectivity index, ratio of CC50 for human HepG2(2.2.15) cells to IC50 for HBV infected in human HepG2(2.2.15) cells assessed as inhibition of HBeAg; type: functional
# [3] = Selectivity index, ratio of CC50 for human HepG2(2.2.15) cells to IC50 for HBV infected in human HepG2(2.2.15) cells assessed as inhibition of HBV DNA replication; type: functional
# Hepatitis B virus [4] = assay: Antiviral activity against HBV infected in human HepG2(2.2.15) cells assessed as inhibition of HBV DNA replication after 9 days by PCR; type: functional, organism-based; conditions: Hepatitis B virus, HepG2 2.2.15, 216 h; read-out: IC50
# [5] = Cytotoxicity against human HepG2(2.2.15) cells; type: cell-based
# Hepatitis B virus [6] = assay: Antiviral activity against HBV infected in human HepG2(2.2.15) cells assessed as inhibition of HBsAg level after 9 days by ELISA; type: functional, organism-based; conditions: HepG2 2.2.15, 216 h
# [7] = Selectivity index, ratio of CC50 for human HepG2(2.2.15) cells to IC50 for HBV infected in human HepG2(2.2.15) cells assessed as inhibition of HBsAg; type: functional
# Outline: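 MTT at 5 g/L added 4 h before lysis in 10% SDS/50% DMF, pH 7.2, with OD read at 570 nm. IC50: HBsAg in day-9 supernatants measured by ELISA. SI = CC50/IC50.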
SMILES,IC50 (Hepatitis B virus [1]) [µM],Ratio CC50/IC50 [2],Ratio CC50/IC50 [3],IC50 (Hepatitis B virus [4]) [µM],CC50 [5] [µM],IC50 (Hepatitis B virus [6]) [µM],Ratio CC50/IC50 [7]
COc1ccc(C(=O)c2ccc(=O)n(-c3ccc(C)cc3)c2)c(O)c1,2,>59.7,>23.9,5,> 119,> 119,–
COc1ccc(C(=O)c2ccc(=O)n(-c3ccccc3C)c2)c(O)c1,0.1,>1194,>10.85,11,> 119,18,>6.63
COc1ccc(C(=O)c2ccc(=O)n(-c3ccc(C(C)=O)cc3)c2)c(O)c1,774,0.17,11.88,11.2,133,> 110,<1.21
CCCCn1cc(C(=O)c2ccc(OC)cc2O)ccc1=O,> 133,<0.5,2.34,28.6,67,> 133,<0.5
COc1ccc(/C(=N/Cc2ccc(C)cc2)c2ccc(=O)n(Cc3ccc(C)cc3)c2)c(O)c1,> 118,<0.17,0.92,21.7,20,> 118,<0.17
COc1ccc(C(=O)c2ccc(=O)n(-c3cc(C)ccc3C)c2)c(O)c1,38,0.01,1,0.5,0.5,13,0.04
COc1ccc(C(=O)c2ccc(=O)n(-c3ccc(Cl)cc3)c2)c(O)c1,1.6,102.5,26.45,6.2,164,61,2.69
CCOc1ccc(-n2cc(C(=O)c3ccc(OC)cc3O)ccc2=O)cc1,55,>1.99,>532,0.206,> 110,> 110,–
COc1ccc(C(=O)c2ccc(=O)n(-c3ccccc3OC)c2)c(O)c1,49,>2.3,>1.5,76,> 114,> 114,–
COc1ccc(/C(=N/Cc2ccc(F)c(F)c2)c2ccc(=O)n(Cc3ccc(F)c(F)c3)c2)c(O)c1,> 403,<0.5,2.07,97.5,201,496,0.41
COc1ccc(-n2cc(C(=O)c3ccc(OC)cc3O)ccc2=O)cc1,222,1.56,66.54,5.2,346,> 114,–
CCCCCn1cc(C(=O)c2ccc(OC)cc2O)ccc1=O,39,2.03,3.95,20,79,46,1.72
COc1ccc(/C(=N/C2CC2)c2ccc(=O)n(C3CC3)c2)c(O)c1,10,16.4,<0.35,> 462,164,123,1.33
CCCn1cc(C(=O)c2ccc(OC)cc2O)ccc1=O,46.3,2.83,3.93,33.3,131,> 139,–
Nc1ncnc2c1ncn2CCOCP(=O)(O)O [ADEFOVIR],286,1.89,1044.5,0.517,540,305,1.77
COc1ccc(C(=O)c2ccc(=O)n(C(C)C)c2)c(O)c1,> 846,<0.82,4.09,170,696,846,0.82
COc1ccc(/C(=N/Cc2ccccc2F)c2ccc(=O)n(Cc3ccccc3F)c2)c(O)c1,30,1.7,0.55,92.6,51,72,0.71
COc1ccc(C(=O)c2ccc(=O)n(-c3ccccc3)c2)c(O)c1,76,2.36,8.95,20,179,176,1.02
